Assay results from ChEMBL document CHEMBL1124954, “Atrial natriuretic peptide receptor modulators: effects of disubstituted quinazolines on receptor binding and in vitro biological activity” (J Med Chem, 1990).
Values belong to the compound of their own block, whether it stands above or below them. Activity calls are given as the source filed them. The calls are words filed in the database; no cut-off is given here.

Tests used:
[1] = In vitro binding affinity towards atrionatriuretic peptide receptor (ANP) using [125I]rANP as radioligand in bovine adrenal zonal glomerulosa membranes
[2] = In vitro binding affinity towards Atrionatriuretic peptide receptor (ANP) using [125I]rANP as radioligand in bovine adrenal zonal glomerulosa membranes
[3] = organism: Rattus norvegicus; experiment: Concentration for rANP inhibition of aldosterone synthesis was determined n rat adrenal glomerulosa; format: functional
Outline: (§1)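 Collagenase-dispersed male Sprague-Dawley rat adrenal glomerulosa cells were used at about 30,000 cells/mL in M199 with KCl 3.5 mM and BSA 2 mg/mL. They were incubated 2 h at 37 °C with ACTH 1 nM and rANP 10⁻¹⁰–10⁻⁸ M, plus compound or water vehicle. Aldosterone was measured by RIA. The EC50 came from a four-parameter logistic fit, compared by Student's t test, 10 experiments.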

[4] = organism: Rattus norvegicus; experiment: Inhibition of aldosterone synthesis was determined in rat adrenal glomerulosa per 2 hours at 10 uM concentration, in the absence of rANP (control = 1.8+/-0.5); format: functional
[5] = In vitro binding affinity towards atrionatriuretic peptide receptor (ANP) using [125I]rANP as radioligand in bovine adrenal zonal glomerulosa membranes; Not active at 20 uM
[6] = organism: Rattus norvegicus; experiment: Inhibition of ACTH (1 nM)-stimulated aldosterone synthesis was determined in rat adrenal glomerulosa (control = 17.4+/-2.5); format: functional
[7] = Percent increase in [125I]rANP binding at 20 uM concentration in bovine zona glomerulosa membranes; format: cell membranes
[8] = organism: Rattus norvegicus; experiment: Concentration for rANP inhibition of aldosterone synthesis was determined in rat adrenal glomerulosa; format: functional; outline: as §1
[9] = organism: Rattus norvegicus; experiment: ACTH-stimulated aldosterone synthesis was determined in rat adrenal glomerulosa cell suspension (control = 8.5+/-0.9); format: functional
[10] = organism: Rattus norvegicus; experiment: Inhibition of aldosterone synthesis was determined in rat adrenal glomerulosa per 2 hours at 3 uM concentration, in the absence of rANP (control = 1+/-0.1); format: functional

SC50 [1]: 5.6 µM
Compound: CN(CCCNC(=O)c1ccco1)c1nc(N2CCCC2)c2ccccc2n1

SC50 [1]: 4.2 µM
Compound: c1ccc2c(N3CCCC3)nc(N3CCNCC3)nc2c1

SC50 [2]: 25 µM
Compound: COc1cc2nc(N3CCN(C(=O)c4ccco4)CC3)nc(N)c2cc1OC

SC50 [1]: 1.5 µM
Compound: CN(CCCN=C(N)N)c1nc(N2CCCC2)c2ccccc2n1

SC50 [1]: 4.5 µM
Compound: CCN(CC)c1nc(NCC/N=C(\N)NC)c2ccccc2n1

SC50 [1]: 2.4 µM
Compound: CCN(CC)c1nc(NCCN=C(N)N)c2ccccc2n1

SC50 [1]: 7.4 µM
Compound: CC/N=C(/N)NCCNc1nc(N(CC)CC)nc2ccccc12

EC50 [3]: 0.18 nM | SC50 [5]: inactive
Compound: CCN(CC)c1nc(OC)c2ccccc2n1
Concentration [4]: 1.4 ng/mL | Concentration [6]: 17.8 ng/mL

SC50 [1]: 7 µM
Compound: O=C(c1ccco1)N1CCN(c2nc(N3CCCC3)c3ccccc3n2)CC1

Increase [7]: 12%
Compound: CC/N=C(/NC#N)NCCNc1nc(N(CC)CC)nc2ccccc12

Increase [7]: 25%
Compound: CCN(CC)c1nc(NCC/N=C(/NC)NC#N)c2ccccc2n1

SC50 [1]: 2.2 µM
Compound: CCN(CC)c1nc(NCCCCN=C(N)N)c2ccccc2n1

EC50 [8]: 0.12 nM | SC50 [1]: 1.8 µM
Compound: CCN(CC)c1nc(NCCCN=C(N)N)c2ccccc2n1
Concentration [9]: 7.7 ng/mL | Concentration [10]: 0.9 ng/mL
